Screening results: PubChem, The Scripps Research Institute Molecular Screening Center
PRMT1 FP inh: inhibitors of human PRMT1; 370,000 compounds, 1.3% hits; inhibition, % at 2.79 µM; recombinant PRMT1, activity-based probe fluorescence polarization;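 active means inhibition above about 21% made by adding two undisclosed values, limit read from the data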
PAD4 inh: PAD4 (human) enzyme inhibition; Q9UM07; recombinant PAD4, RCA probe fluorescence polarization; inhibition, % at 6.36 µM; 330,000 compounds, 0.41% hits; AID 485272;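 active means percent inhibition above a cutoff equal to the mean of all tested compounds plus 3 SD, cut at about 15% in these data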;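 further: 0% = PAD4 with RCA probe and DMSO and 100% = probe without PAD4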
TDP2 inh: blocks human TDP2 phosphodiesterase activity; O95551; 370,000 compounds, 0.34% hits; recombinant TDP2, T5PNP hydrolysis, p-nitrophenol absorbance 415 nm; inhibition, % at 12.8 µM;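 active means inhibition above the mean of all tested compounds plus 3 SD, set per campaign, cut at about 25% in these data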;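 further: 0% = DMSO with enzyme and 100% = buffer with substrate but no TDP2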
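Assay system: Recombinant human TDP2 | Quantity: 120 nM TDP2 per well | Incubation: 2 h at 37 °C | Signal: Epi absorbance | Evaluation: Percent inhibition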
GSTO1 inh: blocks human GSTO1 in RBBP9 counter-screen | P78417 | recombinant GSTO1, activity-based probe fluorescence polarization | inhibition, % at 5.96 µM | 300,000 compounds, 1.1% hits | AID 1974;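 active means inhibition above the campaign mean inhibition plus 3 SD, cut at about 35% in these data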;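 further: 0% = GSTO1-1 with DMSO and 100% = wells lacking GSTO1-1 enzyme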
E coli Lon inh: inhibits E. coli Lon protease. P0A9M0. purified E. coli Lon protease, fluorescence polarization. 360,000 compounds, 0.42% hits. AID 602123. inhibition, % at 7.94 µM; in the data active means inhibition above about 13%, passing the limit was not always enough;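 further: 0% = enzyme with probe and DMSO and 100% = no enzyme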
Target sequence (P0A9M0 whole entry, looked up): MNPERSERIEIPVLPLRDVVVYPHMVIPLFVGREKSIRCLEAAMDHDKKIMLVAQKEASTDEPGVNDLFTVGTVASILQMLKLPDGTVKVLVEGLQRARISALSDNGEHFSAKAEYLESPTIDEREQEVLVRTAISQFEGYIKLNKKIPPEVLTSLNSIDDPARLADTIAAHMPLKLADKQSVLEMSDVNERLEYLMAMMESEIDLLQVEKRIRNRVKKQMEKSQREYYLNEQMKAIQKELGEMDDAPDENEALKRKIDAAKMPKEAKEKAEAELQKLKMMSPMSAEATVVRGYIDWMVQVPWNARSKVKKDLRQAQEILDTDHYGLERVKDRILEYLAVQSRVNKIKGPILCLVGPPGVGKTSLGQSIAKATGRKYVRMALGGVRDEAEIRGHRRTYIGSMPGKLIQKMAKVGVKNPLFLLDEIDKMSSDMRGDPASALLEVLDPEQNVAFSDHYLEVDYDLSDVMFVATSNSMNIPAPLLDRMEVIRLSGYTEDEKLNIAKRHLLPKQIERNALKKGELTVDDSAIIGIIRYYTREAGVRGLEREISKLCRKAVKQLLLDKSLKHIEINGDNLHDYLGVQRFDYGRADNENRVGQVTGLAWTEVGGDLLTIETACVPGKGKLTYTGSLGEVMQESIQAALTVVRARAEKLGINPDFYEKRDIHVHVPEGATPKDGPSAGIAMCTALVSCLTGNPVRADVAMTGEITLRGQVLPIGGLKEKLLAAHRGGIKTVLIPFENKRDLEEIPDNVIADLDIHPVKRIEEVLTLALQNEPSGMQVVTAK
PAD4 confirm: confirmation of human PAD4 inhibitors | shares compounds with PAD4 inh | recombinant PAD4, RCA probe fluorescence polarization | inhibition, % at 6.36 µM | 1,200 compounds, 28% hits | AID 488796;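 active means mean inhibition across replicates above the hit cutoff set by the earlier primary screen, cut at about 15% in these data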;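 further: inhibitors block active-site labeling by the probe so polarization falls; 0% = PAD4 with probe and DMSO and 100% = probe without PAD4 enzyme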
TDP2 confirm: confirmation of human TDP2 inhibitors. shares compounds with TDP2 inh. recombinant human TDP2, absorbance read-out. inhibition, % at 12.8 µM. 1,100 compounds, 22% hits. AID 743263; in the data active means inhibition above about 25%;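 further: 0% = vehicle with enzyme and 100% = no enzyme buffer only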
* hit, by the source's call; x = no result given. Hits are enriched below; roughly 2.5% of the tested compounds scored in any of these assays.

SMILES	PRMT1 FP inh	PAD4 inh	TDP2 inh	GSTO1 inh	E coli Lon inh	PAD4 confirm	TDP2 confirm
Cc1cc(OC(=O)c2ccccc2)n(CCC#N)n1	-0.8	40.5*	50.5*	29.1	5.2	1.0	10.7
CCSc1nc(N2CCOCC2)c2c(c1C#N)CC(C)(C)N(C)C2	1.7	1.3	1.3	6.4	-15.0	x	x
Cc1ccc(C(C[N+](=O)[O-])c2c(C)[nH]n(-c3ccccc3)c2=O)cc1 (stereo unspecified)	0.7	16.7*	33.8*	75.6*	4.0	-4.2	32.0*
C[C@H](O)[C@@H]1C(=O)N2CCc3c([nH]c4c(-c5ccc6c(c5)OCO6)cccc34)[C@@H]2C[C@@H]1N(C)C(=O)c1ccccc1F	2.8	x	-3.4	x	x	x	x
Nn1cnnc1N/N=C/c1ccccc1C(F)(F)F	-0.1	39.1*	51.4*	1.9	-1.2	6.7	-1.9
COc1ccc(/C=N/Nc2nnc(C)n2N)cc1OC(C)=O	4.4	44.6*	42.4*	30.5	-9.6	4.5	9.2
CCN(CC(=O)NC(C)(C)C)C(=O)COc1c(Cl)cc(Cl)c2ccc(C)nc12	4.6	-6.8	0.4	6.6	-7.4	x	x
O=C(COC(=O)c1ccc([N+](=O)[O-])s1)Nc1cccc(S(=O)(=O)NC2=NCCCCC2)c1	7.0	-12.8	22.6	27.5	-5.8	x	x
CCc1nn(CC(=O)NCCCN2CCOCC2)c(=O)c2cc3c(OC)cccc3n12	0.6	x	5.1	x	-7.1	x	x
Cc1cc(=O)[nH]c2c1c(C)nn2-c1ccccc1	-0.4	-3.7	-1.2	3.5	-0.6	x	x
COc1ccc(OC)c(C2C(C#N)=C(N)Oc3c2c(C)nn3-c2ccc(C)cc2)c1 (stereo unspecified)	-1.3	54.1*	59.8*	34.8*	-6.2	4.8	9.4
COC(=O)c1ccccc1-c1ccc(C(c2c(C)[nH][nH]c2=O)c2c(C)[nH][nH]c2=O)o1	3.1	54.0*	78.4*	65.3*	-1.7	13.3	35.7*
CCN(c1ccccc1)c1cc2ccccc2c(=O)[nH]1	2.2	16.0*	27.6*	29.1	4.3	-2.4	76.3*
CC1=NN(c2ccccc2)C(=O)/C1=C\c1ccc(Br)s1	1.8	16.4*	52.1*	16.2	-2.2	-1.9	27.6*
Cc1nnc(N/N=C/c2cc([N+](=O)[O-])c(N3CCC(C)CC3)cc2N2CCC(C)CC2)n1N	3.5	44.0*	53.1*	32.3	8.4	2.8	-14.2
CCc1nnc(N/N=C/c2ccc(N3CCC(C)CC3)c([N+](=O)[O-])c2)n1N	1.3	29.2*	68.0*	17.7	-4.4	3.5	12.4
Cc1nnc(N/N=C/c2ccc(-c3ccc(Br)cc3)o2)n1N	9.6	23.7*	56.5*	13.3	-4.4	5.3	1.3
Oc1ccccc1CNc1cccc2cccnc12	9.1	34.8*	35.5*	32.8	4.0	-3.6	5.7
O=C(CCN1C(=O)/C(=C/c2cccs2)SC1=S)Nc1ccc(C(=O)O)c(O)c1	0.9	-3.8	2.7	8.0	-6.9	x	x
CCOC(=O)CC[C@@H]1CC[C@]2(CCCN(Cc3ccc(Cl)cc3)C2)O1	-1.4	x	10.4	x	x	x	x
Cc1nnc(N/N=C/c2ccc(Br)cc2)n1N	0.5	35.9*	73.6*	8.0	-11.7	10.5	6.0
Cc1cccc(OCC(C)CN2CCC(C(O)(c3ccccc3)c3ccccc3)CC2)c1 (stereo unspecified)	-2.1	x	-7.6	x	x	x	x
CCc1nnc(N/N=C/c2ccccc2F)n1N	2.6	42.6*	66.0*	11.9	2.0	5.4	3.8
CCOc1ccc(C(C(=O)NCC2CCCO2)N(Cc2cccs2)C(=O)c2snc(C(N)=O)c2N)cc1 (stereo unspecified)	-3.9	-3.3	-14.9	3.0	-3.5	x	x
Cc1cc2cc(CNC(=O)c3cc4ccccc4o3)ccc2n1C	x	2.1	x	-9.2	x	x	x
SMILES	PRMT1 FP inh	PAD4 inh	TDP2 inh	GSTO1 inh	E coli Lon inh	PAD4 confirm	TDP2 confirm
COc1ccc(OC)c2c1C(=O)CC2C (stereo unspecified)	-3.1	x	-9.6	x	-1.9	x	x
CC(=O)N(CN1C(=O)c2ccccc2C1=O)c1cccc(C)c1	2.5	-5.1	3.0	0.3	-5.3	x	x
Cc1nnc(N/N=C\c2ccc(-c3cccc(C(=O)O)c3)o2)n1N	2.1	29.7*	59.1*	19.8	-1.5	-5.7	7.6
Cc1ccc(/C=N/Nc2nncn2N)cc1	0.9	46.4*	78.5*	16.3	-2.3	1.4	1.8
COc1ccc(CC(=O)OCC(=O)NCc2ccc3c(c2)OCO3)cc1OC	-1.6	-4.7	-1.7	x	-4.0	x	x
CC(C)N1Cc2nnn(Cc3ccccc3)c2-c2ccccc2S1(=O)=O	-1.9	x	-10.5	x	x	x	x
O=c1[nH]c(=S)[nH]cc1Oc1ccc(Cl)cc1Cl	-0.6	x	-2.3	x	-7.6	x	x
O=C(NC1CCCCN(Cc2cccc(C(F)(F)F)c2)C1=O)c1ccc(Cl)c(Cl)c1 (stereo unspecified)	0.9	x	3.8	x	x	x	x
COc1ccc(OC)c(S(=O)(=O)Oc2ccc(N)c3ccccc23)c1	19.3	21.4*	33.1*	35.0*	9.8	-9.8	-0.1
CCOC(=O)CC[C@H]1CC[C@]2(CCCN(C(=O)C3CCCC3)C2)O1	2.8	x	6.6	x	x	x	x
CC1(C(=O)NC(=S)N(CCC#N)c2ccccc2)CC1(Cl)Cl (stereo unspecified)	1.8	0.5	4.4	2.2	-7.2	x	x
COc1ccc(OC)c2c1C(=O)c1ccccc1C2=O	52.3*	41.3*	56.0*	9.9	x	37.7*	7.2
N#Cc1ccc(Cn2ccc3ccc(-c4ccc5ccn(C(=O)c6ccccc6)c5c4)cc32)cc1	0.0	x	4.0	x	x	x	x
Nn1cnnc1N/N=C/c1ccc(F)cc1	0.5	40.7*	64.0*	18.3	-3.4	2.7	-5.2
CCOC(=O)C1(Cc2ccccc2)CCN(Cc2ccc(C(F)(F)F)cc2)CC1	-3.6	x	3.0	x	x	x	x
COc1ccc(/C=N/Nc2nnc(C)n2N)cc1OC	-1.5	25.4*	53.8*	34.1	-2.0	5.2	-3.2
Cc1nn(-c2ccccc2)c2c1C(c1ccccc1)C(C#N)=C(N)O2 (stereo unspecified)	-1.1	61.3*	40.4*	37.1*	-8.6	13.5	11.4
COc1cccc(/C=N/Nc2nnc(C)n2N)c1OCc1ccccc1Cl	0.5	22.1*	54.0*	24.7	-2.0	8.3	-4.0
Cn1c(=O)oc2cc(S(=O)(=O)Nc3ccccc3)ccc21	0.4	-3.1	-4.1	4.7	-1.9	x	x
O=C(OCCN1CCN(C2CN(Cc3cn(Cc4ccccc4F)nn3)S(=O)(=O)C2)CC1)c1cc2ccccc2o1 (stereo unspecified)	-10.0	x	-0.7	x	x	x	x
CCOC(=O)C(=O)NCc1ccc(/C=C2/N=C(C)C(C(=O)OCC)=C2O)o1	17.6	-3.5	-0.9	17.2	10.7	x	x
CCc1nnc(N/N=C/c2ccccc2Cl)n1N	4.6	35.6*	60.8*	24.5	-5.0	1.2	-2.1
O=C1NC(=Nc2ccccc2)S/C1=C\C=C\c1ccco1	20.5	-17.9	5.3	6.4	-49.6	x	x
CC1=NN(c2ccccc2)C(=O)/C1=C/c1cccs1	2.9	34.9*	70.5*	55.0*	-6.8	1.2	22.1
